# Screening results (PubChem)
# MC4R ag barr – activates human MC4R beta-arrestin recruitment. U2OS MC4R beta-arrestin complementation, luminescence; percent of melanotan II response, DMSO zero. activation, % at 8.9 µM. actives 0.98% (n = 360,000). AID 540308;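 active means activation above a per-plate cutoff, the mean activation of sample wells on that plate plus 3 SD, cut at about 8% in these data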
# Target sequence (P32245 whole entry, looked up): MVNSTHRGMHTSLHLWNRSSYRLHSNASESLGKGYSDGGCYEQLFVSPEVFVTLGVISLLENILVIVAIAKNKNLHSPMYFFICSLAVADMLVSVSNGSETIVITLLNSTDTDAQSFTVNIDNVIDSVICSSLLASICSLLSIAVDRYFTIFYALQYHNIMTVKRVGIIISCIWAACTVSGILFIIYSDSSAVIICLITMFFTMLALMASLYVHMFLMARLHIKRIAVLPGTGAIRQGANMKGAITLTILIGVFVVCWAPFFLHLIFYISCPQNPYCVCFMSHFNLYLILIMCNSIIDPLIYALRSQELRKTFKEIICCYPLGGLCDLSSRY
# EBI2 block – antagonists of human EBI2 receptor | P32249 | EBI2 beta-arrestin recruitment, luminescence, 7a,25-OHC stimulated | inhibition, % at 5 µM | actives 0.81% (n = 360,000) | AID 651636; in the data active means inhibition above about 38%;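 further: enzyme fragment complementation signal reports receptor beta-arrestin coupling in cells; 0% = agonist plus DMSO wells and 100% = wells without agonist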
# MC4R antag cAMP – antagonists of human melanocortin 4 receptor (MC4R) | inhibition, % at 6.5 µM | MC4R-expressing cells, MTII-stimulated cAMP, LANCE TR-FRET | actives 0.48% (n = 360,000) | P32245;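 active means inhibition above its plate's cutoff, the mean of tested wells on that plate plus 3 SD, cut at about 29% in these data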;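 further: 0% = Melanotan II alone and 100% = Melanotan II plus saturating MCL0020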
#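 material = U2OS cells stably expressing human melanocortin 4 receptor (MC4R) | also added = Melanotan II challenge | dosing = single nominal compound dose of 6.5 µM | detection = TR-FRET with Eu-cAMP and labeled anti-cAMP, 671 nm | replication = singlicate | timing = compound 30 min, challenge 1 h, detection 1 h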
# m5-HT2A agonist – mouse HTR2A agonism via beta-arrestin recruitment. CHO-K1 mHTR2A beta-arrestin complementation, luminescence; percent of 30 µM serotonin response. activation, % at 7.6 µM. actives 0.66% (n = 360,000);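 active means activation above a run cutoff, the mean activation of all tested compounds plus 3 SD, cut at about 14% in these data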;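 further: 0% = plate median of compound wells and 100% = 30 µM serotonin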
# MC4R barr ag – human MC4R beta-arrestin agonism confirmation | activation, % at 8.9 µM | U2OS MC4R beta-arrestin recruitment, luminescence; scaled DMSO 0%, Melanotan II 100% | actives 31% (n = 2,400) | shares compounds with MC4R ag barr;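 active means mean activation across replicates above the hit cutoff set in the earlier primary screen, cut at about 8% in these data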
# MOR DOR agonist – activates mu-delta opioid heterodimer, MC4R agonist counter-screen; actives 5.8% (n = 2,400); activation, % at 9.2 µM; U2OS PathHunter beta-arrestin, beta-gal luminescence; percent of deltorphin B response, DMSO zero; shares compounds with MC4R ag barr; AID 602194;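 active means mean activation across replicates exceeds the hit threshold derived in the earlier primary screen, cut at about 18% in these data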;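 further: 100% = deltorphin B at 0.9 µM final and 0% = DMSO alone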
# Numbers without * were called inactive; / = not tested or not shown. Only some compounds are listed: those with a hit (about 2.8% of all), similar ones and a draw of the others.
SMILES,MC4R ag barr,EBI2 block,MC4R antag cAMP,m5-HT2A agonist,MC4R barr ag,MOR DOR agonist
O=C(NC(=S)NCc1ccc(-c2nc3ccccc3s2)cc1)c1ccco1,28*,6,-2,-3,6,2
C=C(CN(C)C)C(=O)c1ccc(C)cc1C,-4,10,21,-9,/,/
O=C1NC(=O)C(=Cc2ccccc2)N1,2,-8,4,8,/,/
O=C(Nc1ccc(Cl)c(C(F)(F)F)c1)c1ccncc1,1,4,4,-2,/,/
COc1cccc(OC)c1C(=O)Nc1nc(COc2ccccc2)cs1,12*,6,-1,2,0,3
CCCCC(=O)Nc1cccc(NC(=S)NC(=O)COc2ccccc2Cl)c1,18*,-1,2,-7,13*,2
O=[N+]([O-])c1ccc(-c2ccc(/C=N/c3c(-c4ccco4)nc4ccccn34)o2)cc1,13*,-8,4,-3,9.2*,9
Cc1ccc(NC(=O)COC(=O)c2ccccc2Nc2ccccc2)cc1,13*,-2,-6,3,3,5
COC(=O)c1ccccc1NC(=O)CSc1nnnn1C1CCCCC1,-1,7,3,2,/,/
Fc1ccc(-c2nnsc2Sc2ccccn2)cc1,12*,-16,1,2,-1,3
Cc1ccc(CN2CC(C(=O)N3CCN(c4ccccc4O)CC3)CC2=O)cc1 (stereo not given),0,6,0,1,/,/
COc1cc(NC(=O)c2cc(C)on2)cc(OC)c1OC,-1,-4,10,-1,/,/
COC(=O)c1ccccc1NC(=O)N1CCN(c2ccc(OC)cc2)CC1,2,-10,8,4,/,/
CCOc1cc(N2CCOCC2)c(OCC)cc1NC(=O)COC(=O)c1ccccc1OC(F)F,4,22,-4,4,/,/
CCCC(=O)Nc1nn(CC(C)C)c2nc3cc(C)ccc3cc12,-1,2,-1,-3,/,/
CC(=O)N1C[C@H]2CON(C)[C@H]2C[C@H]1c1ccc(-c2ccc(C#N)cc2)cc1,-1,-3,9,0,/,/
Cc1cc(C)cc(NC(=O)CSc2cc(C(=O)c3nccn3C)c3ccccc3n2)c1,9.8*,-2,14,4,3,8
COc1ccc2c(c1)c(CCNNC(=O)C(C)(C)C)c(C)n2C(=O)c1ccc(Cl)cc1,-1,9,1,-4,/,/
CCc1nnc(NC(=O)CSc2nc3c(cc2C#N)CCC3)s1,-2,-8,2,-4,/,/
O=C(NC1CCCc2ccccc21)C1CCCN(S(=O)(=O)c2cnc[nH]2)C1 (stereo not given),0,-5,-1,11,/,/
CCCCC(CC)Cn1c(N)c(C#N)c2nc3ccccc3nc21 (stereo not given),17*,13,-6,1,19*,15
CCOC(=O)c1c(NC(=O)COC(=O)c2nccnc2N)sc2c1CCC2,16*,1,-4,-1,5,6
N#C/C(=C\c1cn(Cc2cccc(F)c2)c2ccccc12)C(=O)NCc1ccco1,31*,15,-1,-4,6,2
Cc1cc(F)cc(-c2cc(C(=O)NCc3ccccc3)[nH]n2)c1,1,3,-3,-6,/,/
CC(=O)Nc1cc(-c2cccnc2)cn2c(-c3ccc(F)cc3)cnc12,42*,1,12,2,44*,0
SMILES,MC4R ag barr,EBI2 block,MC4R antag cAMP,m5-HT2A agonist,MC4R barr ag,MOR DOR agonist
Cc1cccc(N(C(=O)C(F)(F)F)C(C(=O)NC2CCCCC2)c2cccs2)c1 (stereo not given),20*,6,14,0,7,10
C[C@]12c3[nH]c4ccccc4c3CCN1C(=O)C(CC(=O)NCCc1ccccn1)C[C@@H]2C(=O)N1CCOCC1 (stereo not given in full),0,-9,3,-2,/,/
CC(C)(C)c1ccc(C(=O)NCCC(=O)NCc2ccc(F)cc2)cc1,0,-5,-1,-3,/,/
Clc1ccc(-c2ccnc(-n3cccc3)n2)s1,1,4,7,0,/,/
CC(C)(O)C(=O)NNC(=S)Nc1cccc(C(F)(F)F)c1,-6,3,6,-1,/,/
COc1ccc(-c2cn[nH]c2-c2ccc(OCc3ccccc3F)cc2O)cc1OC,14*,17,0,-1,3,12
COC(=O)c1ccc2nc(C3CCCCC3)c(CC(C)(C)C)n2c1,/,5,/,-5,/,/
CC(CC(=O)Nc1ccc2c(c1)c(=O)n(C)n2-c1ccc2ccccc2c1)C(F)(F)F (stereo not given),9.7*,24,-22,-3,-2,5
Cc1cccc(NC(=O)c2cc([N+](=O)[O-])ccc2NC2CCCCC2)c1,1,-28,13,1,/,/
CCCCN1C(=O)C(CC(=O)NCCN2CCOCC2)CC(C(=O)N(C(C)C)C(C)C)=C1C (stereo not given),-1,-3,18,-3,/,/
CCOc1ccc2ccccc2c1CNCCc1ccc(S(N)(=O)=O)cc1,0,3,-3,3,/,/
COc1ccc(C(=O)c2ccccc2)c(OCC(=O)N(C)C)c1,-2,-7,11,-2,/,/
O=C(Cc1cccs1)Nc1nnc(SCc2cccc3ccccc23)s1,12*,6,3,2,3,3
c1ccc(Cn2nnc3c(Nc4ccc5c(c4)OCO5)nc(C4CC4)nc32)cc1,18*,32,9,6,3,5
OC1CCN(c2ncnc3nc[nH]c23)CC1,0,-1,16,6,/,/
CN(c1ccccc1)S(=O)(=O)c1ccc(C(=O)NCc2ccc(F)cc2)cc1,-4,14,2,4,/,/
C=CCn1c(CCCOc2ccc(Cl)cc2Cl)nnc1SCC(=O)Nc1nccs1,9.7*,0,-6,-3,1,6
Cc1ccc2[nH]c(C(=O)N3CCCCC3)cc2c1,2,32,9,7,/,/
COc1cccc(C(=O)Nc2nnc(-c3cccs3)s2)c1,15*,-17,-3,4,0,4
COc1ccccc1-c1cc(NC(C)=O)c2ncc(-c3ccc(S(C)(=O)=O)cc3)n2c1,0,18,11,-2,/,/
COc1cc(F)ccc1-c1csc(C(O)c2ccc(F)cc2)n1 (stereo not given),14*,18,5,3,-1,8
Cc1cc(F)cc(-c2cc(C(=O)NCc3cccc(Cl)c3)[nH]n2)c1,13*,-2,19,1,2,7
CS(=O)(=O)N(CC(=O)Nc1ccc(CC#N)cc1)c1ccc(C23CC4CC(CC(C4)C2)C3)cc1,0,1,24,0,/,/
COc1cc(-c2cc(NC=O)c3ncc(-c4ccc(C(C)=O)cc4)n3c2)cc(OC)c1OC,26*,21,-1,3,18*,2
